Calls of active or inactive are those of the source. No cut-off for these calls is given here.
Experiments:
[1] = biological target: T1, DNA repair protein RAD51 homolog 1 (Homo sapiens, UniProt Q06609); assay: Inhibition of biotinylated BRC4 peptide binding to His-tagged human RAD51 expressed in Escherichia coli Rosetta(DE3) pLysS cells assessed as BRC4-RAD51 protein -protein interaction by competitive ELISA
T1 sequence (Q06609 whole entry): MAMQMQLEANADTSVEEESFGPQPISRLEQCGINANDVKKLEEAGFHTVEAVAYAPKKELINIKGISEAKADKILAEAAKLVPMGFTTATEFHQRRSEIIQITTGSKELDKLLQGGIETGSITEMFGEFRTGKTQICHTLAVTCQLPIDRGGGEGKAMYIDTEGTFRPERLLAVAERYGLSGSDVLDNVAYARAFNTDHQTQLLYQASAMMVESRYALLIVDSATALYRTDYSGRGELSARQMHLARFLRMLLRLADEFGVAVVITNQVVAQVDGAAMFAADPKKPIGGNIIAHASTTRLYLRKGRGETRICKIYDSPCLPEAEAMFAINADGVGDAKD
In short: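 Biotinylated BRC4 peptide coated onto wells, washed with PBS/0.05% Tween-20, blocked with 1% BSA/PBST, then hybridized overnight with human RAD51. Compounds tested at 0.01–100 μM in triplicate with 1% DMSO constant. Bound RAD51 detected with anti-RAD51 and HRP secondary antibody, TMB colorimetric signal quenched with 1 M HCl. EC50 ± SD reported.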

BXPC-3 [2] = assay: Antiproliferative activity against human BxPC3 cells after 72 hrs in presence of olaparib by CellTiter-Glo luminescent cell viability assay; format: functional, cell-based
In short: (§1)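 BxPC-3 cells grown in RPMI 1640 with 10% FBS, penicillin/streptomycin and 2 mM glutamine. Disruptor given alone or with 10 μM olaparib in medium containing 0.6% DMSO, with the same DMSO in controls. Viability read at 72 h, measured alongside cell death.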

[3] = biological target: T2, DNA repair protein RAD51 homolog 1 (Homo sapiens) (UniProt Q06609); assay: Inhibition of RAD51 interaction in human BxPC3 cells assessed as inhibition of homologous recombination incubated for 5 hrs by RT-PCR analysis; format: cell-based
T2 sequence (whole entry): T1 sequence (Q06609 whole entry)
In short: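 Commercial two-plasmid recombination assay in BxPC-3 cells, with compound applied at different doses for 5 h simultaneously with plasmid transfection. Tested up to 40 μM, limited by solubility. Dose giving 50% HR inhibition estimated by polynomial regression.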

BXPC-3 [4] = assay: Antiproliferative activity against human BxPC3 cells at 5 uM after 72 hrs in presence of olaparib by CellTiter-Glo luminescent cell viability assay; format: functional, cell-based; in short: as §1
BXPC-3 [5] = assay: Antiproliferative activity against human BxPC3 cells at 20 uM after 72 hrs in presence of olaparib by CellTiter-Glo luminescent cell viability assay; format: functional, cell-based; in short: as §1
CAPAN-1 = assay: Induction of DNA damage in BRCA2 defective human Capan1 cells assessed as increase in gamma-H2AX labelling […] hrs by immunofluorescence microscopic analysis; format: functional, cell-based
In short: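 Cells exposed 48 h to 20 μM disruptor alone or with 10 μM olaparib, in medium with 0.6% DMSO. Nuclear γ-H2AX foci visualized by immunofluorescence and percentage of labeled nuclei scored. BxPC-3 (functional BRCA2) and Capan-1 (BRCA2-defective) cultures in RPMI 1640 with 10% FBS.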

Structure (SMILES) | EC50 [1] | also measured
O=C(O)CCC(=O)N1N=C(c2c(-c3ccccc3)c3ccccc3[nH]c2=O)CC1c1ccc(C(F)(F)F)cc1 (racemic) | Not Active | 
O=C(O)CCC(=O)N1N=C(c2c(-c3ccccc3)c3ccccc3[nH]c2=O)CC1c1ccc(Br)cc1 (racemic) | Not Active | 
O=C(O)CCC(=O)N1N=C(c2c(-c3ccccc3)c3ccccc3[nH]c2=O)CC1c1ccc(Cl)cc1 (racemic) | Not Active | 
COC(=O)CCC(=O)N1N=C(c2c(-c3ccccc3)c3cc(Cl)ccc3[nH]c2=O)CC1c1ccc(F)cc1 (racemic) | Not Active | 
O=C(O)CCC(=O)N1N=C(c2c(-c3ccccc3)c3ccccc3[nH]c2=O)CC1c1ccc(F)cc1 (racemic) | Not Active | 
CCCn1cc2cc(C3CC(c4c(-c5ccccc5)c5cc(Cl)ccc5[nH]c4=O)=NN3C(=O)CCC(=O)O)ccc2n1 (racemic) | Not Active | 
CCn1ccc2cc(C3CC(c4c(-c5ccccc5)c5cc(Cl)ccc5[nH]c4=O)=NN3C(=O)CCC(=O)O)ccc21 (racemic) |  | Activity (BXPC-3 [2]): inactive
CCCn1ncc2cc(C3CC(c4c(-c5ccccc5)c5cc(Cl)ccc5[nH]c4=O)=NN3C(C)=O)ccc21 (racemic) |  | inhibition [3]: inactive; Activity (BXPC-3 [2]): inactive
COc1ccc(C2CC(c3c(-c4ccccc4)c4ccccc4[nH]c3=O)=NN2C(=O)CCC(=O)O)cc1 (racemic) | Not Active | 
O=C(O)CCC(=O)N1N=C(c2c(-c3ccccc3)c3cc(Cl)ccc3[nH]c2=O)CC1c1ccc2c(cnn2C2CCCCC2)c1 (racemic) | Not Active | 
CC(=O)N1N=C(c2c(-c3ccccc3)c3cc(Cl)ccc3[nH]c2=O)CC1c1ccc2c(ccn2C)c1 (racemic) |  | inhibition [3]: inactive
CCCn1ncc2cc(C3CC(c4c(-c5ccccc5)c5cc(Cl)ccc5[nH]c4=O)=NN3C(=O)CCC(=O)O)ccc21 (racemic) | Not Active | 
COc1ccc(C2CC(c3c(-c4ccccc4)c4cc(Cl)ccc4[nH]c3=O)=NN2C(=O)CCC(=O)O)cc1F (racemic) | Not Active | 
CC(=O)N1N=C(c2c(-c3ccccc3)c3cc(Cl)ccc3[nH]c2=O)CC1c1ccc(C(F)(F)F)cc1 (racemic) | Not Active | 
O=C(O)CCC(=O)N1N=C(c2c(-c3ccccc3)c3cc(Cl)ccc3[nH]c2=O)CC1c1ccc(-c2ccc(F)cc2)cc1 (racemic) |  | Activity (BXPC-3 [2]): inactive
Cn1ccc2cc(C3CC(c4c(-c5ccccc5)c5cc(Cl)ccc5[nH]c4=O)=NN3C(=O)CCC(=O)O)ccc21 (racemic) |  | Activity (BXPC-3 [4]): inactive; inhibition [3]: inactive
CC(C)(C)c1ccc(C2CC(c3c(-c4ccccc4)c4cc(Cl)ccc4[nH]c3=O)=NN2C(=O)CCC(=O)O)cc1 (racemic) | Not Active | 

Structure (SMILES) | EC50 [1] | also measured
CC(=O)N1N=C(c2c(-c3ccccc3)c3cc(Cl)ccc3[nH]c2=O)CC1c1ccco1 (racemic) | Not Active | 
CCn1cc2cc(-c3ccc(C4CC(c5c(-c6ccccc6)c6cc(Cl)ccc6[nH]c5=O)=NN4C(=O)CCC(=O)O)cc3)ccc2n1 (racemic) |  | Activity (BXPC-3 [5]): Active; inhibition [3]: inactive
CC(=O)N1N=C(c2c(-c3ccccc3)c3cc(Cl)ccc3[nH]c2=O)CC1c1ccc(C(C)(C)C)cc1 (racemic) |  | inhibition [3]: inactive
O=C(O)CCC(=O)N1N=C(c2c(-c3ccccc3)c3cc(Cl)ccc3[nH]c2=O)CC1c1ccc2nn(C3CCCCC3)cc2c1 (racemic) | Not Active | 
O=C(O)CCC(=O)N1N=C(c2c(-c3ccccc3)c3cc(Cl)ccc3[nH]c2=O)CC1c1ccc(-c2ccc(Br)cc2)cc1 (racemic) |  | Activity (BXPC-3 [2]): inactive
O=C(O)CCC(=O)N1N=C(c2c(-c3ccccc3)c3ccccc3[nH]c2=O)CC1c1cccc(Br)c1 (racemic) | Not Active | 
NC(=O)CCC(=O)N1N=C(c2c(-c3ccccc3)c3cc(Cl)ccc3[nH]c2=O)CC1c1ccc(F)cc1 (racemic) | Not Active | 
COc1ccc(C2CC(c3c(O)nc4ccc(Cl)cc4c3-c3ccccc3)=NN2C(=O)CCC(=O)O)cc1 (racemic) | Not Active | 
O=C(O)CCC(=O)N1N=C(c2c(-c3ccccc3)c3cc(Cl)ccc3[nH]c2=O)CC1c1ccc(Br)cc1 (racemic) |  | inhibition [3]: inactive; Activity (BXPC-3 [2]): inactive
CS(=O)(=O)NCCC(=O)N1N=C(c2c(-c3ccccc3)c3cc(Cl)ccc3[nH]c2=O)CC1c1ccc(F)cc1 (racemic) | Not Active | 
NCCC(=O)N1N=C(c2c(-c3ccccc3)c3cc(Cl)ccc3[nH]c2=O)CC1c1ccc(F)cc1 (racemic) | Not Active | 
O=C(c1cc(Cc2n[nH]c(=O)c3ccccc23)ccc1F)N1CCN(C(=O)C2CC2)CC1 |  | Activity (CAPAN-1): Active
CC(=O)N1N=C(c2c(-c3ccccc3)c3cc(Cl)ccc3[nH]c2=O)CC1c1ccc(Cl)cc1 (racemic) |  | Activity (BXPC-3 [2]): inactive
CCC(=O)N1N=C(c2c(-c3ccccc3)c3cc(Cl)ccc3[nH]c2=O)CC1c1ccc(Br)cc1 (racemic) |  | inhibition [3]: inactive; Activity (BXPC-3 [2]): inactive
O=C(O)CCC(=O)N1N=C(c2c(O)nc3ccc(Cl)cc3c2-c2ccccc2)CC1c1ccco1 (racemic) | Not Active | 
CCC(=O)N1N=C(c2c(-c3ccccc3)c3cc(Cl)ccc3[nH]c2=O)CC1c1ccc(Cl)cc1 (racemic) |  | inhibition [3]: inactive; Activity (BXPC-3 [2]): inactive

Reference: ChEMBL document CHEMBL4402564, “Synthetic Lethality in Pancreatic Cancer: Discovery of a New RAD51-BRCA2 Small Molecule Disruptor That Inhibits Homologous Recombination and Synergizes with Olaparib” (J Med Chem, 2020)
